Assay outcomes as filed in PubChem BioAssay.
KCC2 mod: KCC2 cotransporter modulators, thallium flux, primary screen, cell-based, HEK293 KCC2, FluoZin-2 fluorescence, MLSMR. Solute carrier family 12 member 5 (Homo sapiens), Q9H2X9. 2.2% of 190,000 active. B-score of Tl+ flux slope (higher = more flux/activation; lower = inhibition) at 10 µM. KCC2 cells, thallium flux FluoZin-2 fluorescence. AID 1456, 2008;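 active = thallium flux slope and its plate-corrected score both differing from the plate sample mean at a set confidence after two filtering rounds, in either direction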;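 also: slope of fluorescence scaled to starting intensity during 10 to 20 s after thallium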
Yeast lifespan up: compounds extending yeast replicative lifespan, primary screen, S. cerevisiae, OD615; 0.68% of 130,000 active; inhibition of the nicotinamide effect, % at 10 µM; S. cerevisiae growth with nicotinamide; deaD strain in restrictive glucose medium;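 active = inhibition above a set limit, placed 3 SD over the median of all compounds, cut at about 26% in these data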;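 also: 0% = nicotinamide-treated wells and 100% = cells grown without nicotinamide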
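System: DeaD-strain S. cerevisiae / Buffer or medium: CSMM-D, restrictive glucose (dextrose) synthetic minimal medium / Probe or stimulus: nicotinamide, 1.5 mM, co-present with compound / Compound: one concentration, 10 µM, DMSO 0.25% / Incubation: 48 h compound exposure at 30 °C, humidified / Technique: optical density (absorbance) at 615 nm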
WT yeast gro inh: growth inhibition of WT strain, primary screen, mitochondrial fusion inhibitor project, WT and mutant strains, chemical genetic | AID 1362, 2008 | inhibition, % at 10 µM | mitochondrial fusion phenotypic screen | 2.1% of 190,000 active; in the data active = inhibition above about 58%; tested in S. cerevisiae
Yeast growth inh: growth inhibitors of yeast BB579 in restrictive medium, primary screen, yeast lifespan-shortening project, S. cerevisiae | OD615, 48 h | inhibition, % at 10 µM | 0.51% of 140,000 active;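 active = inhibition above a set limit, 3 SD over the mean compound inhibition, cut at about 44% in these data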
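Material: Saccharomyces cerevisiae DeaD strain BB579, replicative lifespan model yeast; buffer or medium: CSMM-D restrictive synthetic medium containing dextrose (glucose); compound: 10 µM single dose, DMSO 0.25%; timing: 48 h compound exposure at 30 °C after 4 h preincubation; signal: turbidity as optical density at 615 nm; benchmarks: positive control amphotericin B 10 µg/mL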
RAM inhibit: inhibitors of the yeast RAM network, primary screen, dse1pr::URA3 reporter, 5-FOA selection | S. cerevisiae dse1pr::URA3 reporter, 5-FOA growth OD615, 2 d; analog-sensitive cbk1-as2 kinase mutant strain | inhibition, % at 50 µM | 1.8% of 190,000 active | AID 868, 2007;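 active = inhibition above a set limit, 3 SD over mean compound inhibition, cut at about 8.4% in these data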;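 also: 0% = DMSO-only wells with no growth and 100% = 10 µM 1-NA-PP1 full growth; inhibition rescues growth on 5-FOA so higher OD means more RAM inhibition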
KCC2 sec1: KCC2 modulators in sodium-free buffer, confirmation, cell-based, HEK293 KCC2, thallium flux, secondary assay; shares compounds with KCC2 mod; FluoZin2 fluorescence; active compounds read high; normalised thallium flux (F/F0 slope) at 10 µM; 15% of 3,700 active; AID 1713, 2009;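 active = thallium flux slope above the same plate's solvent-only control mean plus 3 SD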
KCC2 bumet counter: thallium flux persisting under bumetanide in KCC2 cells, confirmation, counter-screen for KCC2 modulator project, cell-based, HEK293 KCC2, FluoZin2, secondary assay 3; shares compounds with KCC2 mod; HEK293-KCC2 + bumetanide/ouabain; active compounds read high; normalized thallium flux at 10 µM; 49% of 3,700 active;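 active = thallium entry rate above the same plate's blocked-transporter control wells by more than 3 SD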;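 also: raw slope of fluorescence over initial fluorescence between 10 and 20 s after thallium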
KCC2 sec2: KCC2 modulators without ouabain present, confirmation, cell-based, HEK293 KCC2, thallium flux, FluoZin2, secondary assay 2 | normalized thallium flux at 10 µM | 23% of 3,700 active | thallium flux FluoZin2 fluorescence; actives lie on both sides; F/F0 rise rate, 10–20 s post-thallium | shares compounds with KCC2 mod;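 active = thallium flux slope more than 3 SD above or below the plate's solvent-only control mean, mostly below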;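 also: raw slope with 0.1% DMSO as baseline and bumetanide as block control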
HEK293 Tl flux: thallium flux modulation in parental HEK cells, confirmation, counter-screen for KCC2 modulator project, cell-based, counterscreen 1. 46% of 3,700 active. HEK293 parental cells, thallium flux FluoZin2, ouabain; baseline-ratio fluorescence slope, 10–20 s after thallium. AID 1716, 2009. thallium flux rate (normalised fluorescence) at 10 µM. shares compounds with KCC2 mod;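 active = thallium flux rate significantly above the same plate's solvent-only control wells, beyond their mean plus 3 SD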
KCC2 retest ouab: KCC2 inhibitors and activators, ouabain retest, confirmation, HEK-KCC2 cells; raw Tl+ flux slope (below DMSO = inhibition, above = activation) at 10 µM; 48% of 3,700 active; shares compounds with KCC2 mod; HEK293-KCC2, thallium flux FluoZin2 fluorescence; bidirectional: low = inhibitor, high = activator;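 active = thallium flux slope beyond 3 SD from same-plate DMSO control mean in most replicates, usually higher, sometimes lower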;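 also: slope of initial-normalized fluorescence between seconds 10 and 20 after thallium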
HEK counter2: native HEK Tl+ uptake effects, second counter-screen – HEK cells, counterscreen 2, counter-screen for KCC2 modulator project, confirmation | shares compounds with KCC2 mod | HEK293 parental, thallium flux FluoZin-2 fluorescence slope | thallium flux slope at 10 µM | 33% of 3,700 active;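 active = thallium flux slope above the same plate's solvent-control mean plus 3 SD in both duplicate wells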;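 also: run without ouabain in cells lacking the KCC2 cotransporter; slope of fluorescence scaled to its starting value between 10 and 20 s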
* = called active by the depositor; ? = inconclusive; nt = not tested or not shown. The list is not random: actives were taken first. Their share in the collection is about 5.5%.

SMILES	KCC2 mod	Yeast lifespan up	WT yeast gro inh	Yeast growth inh	RAM inhibit	KCC2 sec1	KCC2 bumet counter	KCC2 sec2	HEK293 Tl flux	KCC2 retest ouab	HEK counter2
COC(=O)n1c(=S)oc2cc(Cl)ccc21	3*	-20	15	-35	-1	0.018*	0.023*	0.035	0.015*	0.029*	0.012
COc1ccc2[nH]c(C)c(CCNC(=S)Nc3cccc(C)c3)c2c1	-0.5	-3	8	-5	4	nt	nt	nt	nt	nt	nt
O=C1/C(=C/C=C/c2ccco2)SC(=S)N1NS(=O)(=O)c1ccccc1	6.8*	nt	nt	nt	nt	0.0067	0.014*	0.032	0.017*	?	0.018*
CCOc1ncccc1C(=O)OCCN1C(=O)c2ccccc2C1=O	5.8*	-5	3	-60	0	0.0087	0.0057	0.034	0.0085	0.02	0.012
COCCCNCC(=O)Nc1ccc(OC(F)(F)F)cc1	3.6*	0	-13	-17	2	0.0091	0.0062	0.03	0.0072	0.027	0.0098
CCn1ncc(CN2CCCC(CNC(=O)c3ccc(F)cc3)C2)c1C (stereo not drawn)	-6.2*	nt	2	nt	2	0.016	0.0052	0.028	0.0075	0.017	0.011
O=c1nc(SCc2c(F)cccc2Cl)nc(-c2ccc(Cl)cc2)[nH]1	-1.7	nt	nt	nt	nt	nt	nt	nt	nt	nt	nt
S=C(N=Nc1ccccc1)NNc1ccccc1	23*	6	5	5	-1	0.008	0.018*	0.039*	0.019*	0.027*	0.024*
CCC(CC)C1C(C#N)=C(N)Oc2n[nH]c(-c3ccccc3)c21 (stereo not drawn)	nt	5	4	-42	3	nt	nt	nt	nt	nt	nt
Cc1cc(C)cc(NS(=O)(=O)c2ccc(NC(=S)NC(=O)c3cccs3)cc2)c1	0.19	1	54	-24	5	nt	nt	nt	nt	nt	nt
Cc1cc(NC(=O)CSc2nc(C(C)C)nc3sc(C)c(C)c23)no1	9.3*	-4	-5	-9	5	?	0.034*	0.038	0.017*	?	0.012*
CCOC(=O)C1=C(CC)Nc2ccccc2N/C1=N\S(=O)(=O)c1cc(Br)ccc1Br	-4*	nt	32	nt	5	0.0055	?	0.024*	0.0063*	0.015*	?
CCOc1ccc(C(=O)NCC(=O)OCc2ccc(F)cc2Cl)cc1	-1.4	-3	1	-33	3	nt	nt	nt	nt	nt	nt
